Source: ChEMBL document CHEMBL1151705, “Novel azalides derived from 16-membered macrolides. Part II: Isolation of the linear 9-formylcarboxylic acid and its sequential macrocyclization with an amino alcohol or an azidoamine” (2008)
Converted amounts (≈) assume the structure as drawn.

Key:
Assay type in all cases: functional
Streptococcus pneumoniae [1] = test: Antimicrobial activity against Streptococcus pneumoniae 10 expressing mefA after 20 hrs by agar dilution method; conditions: Streptococcus pneumoniae, 20 h; read-out: MIC
Method in brief: (§1)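 Streptococci, H. influenzae and M. catarrhalis were precultured on blood agar plates. Suspensions of about 10⁶ CFU/ml were inoculated onto sensitivity disk agar supplemented with 5% horse blood and incubated at 37 °C for 20 h. MIC was read as the lowest drug concentration with no visible growth.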

Streptococcus pneumoniae [2] = test: Antimicrobial activity against Streptococcus pneumoniae 8 expressing inducible ermB after 20 hrs by agar dilution method; conditions: Streptococcus pneumoniae, 20 h; read-out: MIC; method in brief: as §1
Haemophilus influenzae [3] = test: Antimicrobial activity against drug-susceptible Haemophilus influenzae 3 after 20 hrs by agar dilution method; conditions: Haemophilus influenzae, 20 h; read-out: MIC; method in brief: as §1
Streptococcus pneumoniae [4] = test: Antimicrobial activity against Streptococcus pneumoniae 5 constitutively expressing ermB/mefA after 20 hrs by agar dilution method; conditions: Streptococcus pneumoniae, 20 h; read-out: MIC; method in brief: as §1
Streptococcus pyogenes [5] = test: Antimicrobial activity against Streptococcus pyogenes 3 expressing mefA after 20 hrs by agar dilution method; conditions: Streptococcus pyogenes, 20 h; read-out: MIC; method in brief: as §1
Streptococcus pneumoniae [6] = test: Antimicrobial activity against Streptococcus pneumoniae 6 constitutively expressing ermB after 20 hrs by agar dilution method; conditions: Streptococcus pneumoniae, 20 h; read-out: MIC; method in brief: as §1
Staphylococcus aureus [7] = test: Antimicrobial activity against Staphylococcus aureus 4 constitutively expressing ermA after 20 hrs by agar dilution method
Method in brief: (§2)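 Agar dilution MIC. S. aureus seed culture was grown in sensitivity test broth. Cell suspension (about 10⁶ CFU/ml) was inoculated onto sensitivity disk agar with 5% horse blood and incubated at 37 °C for 20 h. MIC was the lowest drug concentration that prevented visible growth.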

Staphylococcus aureus [8] = test: Antimicrobial activity against Staphylococcus aureus 5 expressing inducible ermB after 20 hrs by agar dilution method; conditions: Staphylococcus aureus, 20 h; read-out: MIC; method in brief: as §2
Moraxella catarrhalis [9] = test: Antimicrobial activity against drug-susceptible Moraxella catarrhalis 1 after 20 hrs by agar dilution method; conditions: Moraxella catarrhalis, 20 h; read-out: MIC; method in brief: as §1
Streptococcus pneumoniae [10] = test: Antimicrobial activity against Streptococcus pneumoniae 7 expressing inducible ermB after 20 hrs by agar dilution method; conditions: Streptococcus pneumoniae, 20 h; read-out: MIC; method in brief: as §1
Staphylococcus aureus [11] = test: Antimicrobial activity against drug-susceptible Staphylococcus aureus 209P JC-1 after 20 hrs by agar dilution method; conditions: Staphylococcus aureus, 209P, 20 h; read-out: MIC; method in brief: as §2
Staphylococcus aureus [12] = test: Antimicrobial activity against drug-susceptible Staphylococcus aureus 3 after 20 hrs by agar dilution method; conditions: Staphylococcus aureus, 20 h; read-out: MIC; method in brief: as §2
Streptococcus pneumoniae [13] = test: Antimicrobial activity against drug-susceptible Streptococcus pneumoniae 2 after 20 hrs by agar dilution method; conditions: Streptococcus pneumoniae, 20 h; read-out: MIC; method in brief: as §1
Streptococcus pneumoniae [14] = test: Antimicrobial activity against Streptococcus pneumoniae 9 expressing mefA after 20 hrs by agar dilution method; conditions: Streptococcus pneumoniae, 20 h; read-out: MIC; method in brief: as §1
Streptococcus pyogenes [15] = test: Antimicrobial activity against Streptococcus pyogenes 2 constitutively expressing ermB after 20 hrs by agar dilution method; method in brief: as §1
Haemophilus influenzae [16] = test: Antimicrobial activity against drug-susceptible Haemophilus influenzae 1 after 20 hrs by agar dilution method; conditions: Haemophilus influenzae, 20 h; read-out: MIC; method in brief: as §1
Streptococcus pyogenes [17] = test: Antimicrobial activity against drug-susceptible Streptococcus pyogenes 1 after 20 hrs by agar dilution method; conditions: Streptococcus pyogenes, 20 h; read-out: MIC; method in brief: as §1
Haemophilus influenzae [18] = test: Antimicrobial activity against drug-susceptible Haemophilus influenzae 2 after 20 hrs by agar dilution method; conditions: Haemophilus influenzae, 20 h; read-out: MIC; method in brief: as §1
Streptococcus pneumoniae [19] = test: Antimicrobial activity against drug-susceptible Streptococcus pneumoniae DP1 Type1 after 20 hrs by agar dilution method; conditions: Streptococcus pneumoniae, 20 h; read-out: MIC; method in brief: as §1
Haemophilus influenzae [20] = test: Antimicrobial activity against drug-susceptible Haemophilus influenzae 4 after 20 hrs by agar dilution method; conditions: Haemophilus influenzae, 20 h; read-out: MIC; method in brief: as §1
Streptococcus pneumoniae [21] = test: Antimicrobial activity against Streptococcus pneumoniae 4 constitutively expressing ermB after 20 hrs by agar dilution method; conditions: Streptococcus pneumoniae, 20 h; read-out: MIC; method in brief: as §1
Staphylococcus aureus [22] = test: Antimicrobial activity against drug-susceptible Staphylococcus aureus 2 after 20 hrs by agar dilution method; conditions: Staphylococcus aureus, 20 h; read-out: MIC; method in brief: as §2
Staphylococcus aureus [23] = test: Antimicrobial activity against Staphylococcus aureus 6 expressing inducible ermB after 20 hrs by agar dilution method; method in brief: as §2
Streptococcus pneumoniae [24] = test: Antimicrobial activity against drug-susceptible Streptococcus pneumoniae 3 after 20 hrs by agar dilution method; conditions: Streptococcus pneumoniae, 20 h; read-out: MIC; method in brief: as §1
Moraxella catarrhalis [25] = test: Antimicrobial activity against drug-susceptible Moraxella catarrhalis 2 after 20 hrs by agar dilution method; conditions: Moraxella catarrhalis, 20 h; read-out: MIC; method in brief: as §1

SMILES	MIC (Streptococcus pneumoniae [1]) [µg/mL]	MIC (Streptococcus pneumoniae [2]) [µg/mL]	MIC (Haemophilus influenzae [3]) [µg/mL]	MIC (Streptococcus pneumoniae [4]) [µg/mL]	MIC (Streptococcus pyogenes [5]) [µg/mL]	MIC (Streptococcus pneumoniae [6]) [µg/mL]	MIC (Staphylococcus aureus [7]) [µg/mL]	MIC (Staphylococcus aureus [8]) [µg/mL]	MIC (Moraxella catarrhalis [9]) [µg/mL]	MIC (Streptococcus pneumoniae [10]) [µg/mL]	MIC (Staphylococcus aureus [11]) [µg/mL]	MIC (Staphylococcus aureus [12]) [µg/mL]	MIC (Streptococcus pneumoniae [13]) [µg/mL]	MIC (Streptococcus pneumoniae [14]) [µg/mL]	MIC (Streptococcus pyogenes [15]) [µg/mL]	MIC (Haemophilus influenzae [16]) [µg/mL]	MIC (Streptococcus pyogenes [17]) [µg/mL]	MIC (Haemophilus influenzae [18]) [µg/mL]	MIC (Streptococcus pneumoniae [19]) [µg/mL]	MIC (Haemophilus influenzae [20]) [µg/mL]	also measured
CCOC(=O)[C@H]1[C@H](C)O[C@@H](O[C@H]2[C@H](N(C)C)[C@@H](O)[C@H](O[C@H]3[C@@H](CC=O)C[C@@H](C)[C@@H](O)CN(C)CCC[C@H](C/C=C/c4ccnc5ccccc45)OC(=O)C[C@@H](OC(=O)CC)[C@@H]3OC)O[C@@H]2C)C[C@@]1(C)O	0.06 (≈ 0.0608 µM)	4 (≈ 4.06 µM)	8 (≈ 8.11 µM)	> 128	0.5 (≈ 0.507 µM)	> 128	> 128	0.25 (≈ 0.253 µM)	1 (≈ 1.01 µM)	8 (≈ 8.11 µM)	0.25 (≈ 0.253 µM)	0.25 (≈ 0.253 µM)	0.06 (≈ 0.0608 µM)	0.06 (≈ 0.0608 µM)	> 128	32 (≈ 32.4 µM)	0.13 (≈ 0.132 µM)	2 (≈ 2.03 µM)	0.03 (≈ 0.0304 µM)	8 (≈ 8.11 µM)	MIC (Streptococcus pneumoniae [21]): > 128 µg/mL; MIC (Staphylococcus aureus [22]): 1 µg/mL (≈ 1.01 µM); MIC (Staphylococcus aureus [23]): 0.5 µg/mL (≈ 0.507 µM); MIC (Streptococcus pneumoniae [24]): 0.015 µg/mL (≈ 0.0152 µM); MIC (Moraxella catarrhalis [25]): 1 µg/mL (≈ 1.01 µM)
CCOC(=O)[C@H]1[C@H](C)O[C@@H](O[C@H]2[C@H](N(C)C)[C@@H](O)[C@H](O[C@H]3[C@@H](CC=O)C[C@@H](C)[C@@H](O)CN(C)CCC[C@@H](CCCc4ccnc5ccccc45)OC(=O)C[C@@H](OC(=O)CC)[C@@H]3OC)O[C@@H]2C)C[C@@]1(C)O	0.06 (≈ 0.0607 µM)	32 (≈ 32.4 µM)	8 (≈ 8.1 µM)	> 128	0.5 (≈ 0.506 µM)	> 128	> 128	0.25 (≈ 0.253 µM)	2 (≈ 2.02 µM)	32 (≈ 32.4 µM)	0.25 (≈ 0.253 µM)	0.25 (≈ 0.253 µM)	0.06 (≈ 0.0607 µM)	0.06 (≈ 0.0607 µM)	> 128	64 (≈ 64.8 µM)	0.13 (≈ 0.132 µM)	4 (≈ 4.05 µM)	0.03 (≈ 0.0304 µM)	8 (≈ 8.1 µM)	MIC (Streptococcus pneumoniae [21]): > 128 µg/mL; MIC (Staphylococcus aureus [22]): 0.5 µg/mL (≈ 0.506 µM); MIC (Staphylococcus aureus [23]): 0.5 µg/mL (≈ 0.506 µM); MIC (Streptococcus pneumoniae [24]): 0.06 µg/mL (≈ 0.0607 µM); MIC (Moraxella catarrhalis [25]): 2 µg/mL (≈ 2.02 µM)
CCOC(=O)[C@H]1[C@H](C)O[C@@H](O[C@H]2[C@H](N(C)C)[C@@H](O)[C@H](O[C@H]3[C@@H](CC=O)C[C@@H](C)[C@@H](O)CN(C)CCC[C@H](CCCc4ccnc5ccccc45)OC(=O)C[C@@H](OC(=O)CC)[C@@H]3OC)O[C@@H]2C)C[C@@]1(C)O	0.06 (≈ 0.0607 µM)	8 (≈ 8.1 µM)	16 (≈ 16.2 µM)	> 128	0.5 (≈ 0.506 µM)	> 128	> 128	0.5 (≈ 0.506 µM)	2 (≈ 2.02 µM)	8 (≈ 8.1 µM)	0.5 (≈ 0.506 µM)	0.25 (≈ 0.253 µM)	0.06 (≈ 0.0607 µM)	0.06 (≈ 0.0607 µM)	> 128	32 (≈ 32.4 µM)	0.06 (≈ 0.0607 µM)	4 (≈ 4.05 µM)	0.03 (≈ 0.0304 µM)	16 (≈ 16.2 µM)	MIC (Streptococcus pneumoniae [21]): > 128 µg/mL; MIC (Staphylococcus aureus [22]): 1 µg/mL (≈ 1.01 µM); MIC (Staphylococcus aureus [23]): 0.5 µg/mL (≈ 0.506 µM); MIC (Streptococcus pneumoniae [24]): 0.06 µg/mL (≈ 0.0607 µM); MIC (Moraxella catarrhalis [25]): 2 µg/mL (≈ 2.02 µM)
